Where a SMILES comes first, the peptide text is derived from it. [ ]: non-standard residue; d: D form.
Legend:
Mu-type opioid receptor = Mu-type opioid receptor (Rattus norvegicus, UniProt P33535); experiment: Inhibition of [3H]DAMGO binding to rat whole brain Opioid receptor mu
How it was run: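 Rat whole-brain (minus cerebellum) membranes (0.3 mg protein) were incubated with 0.7 nM [3H]DAMGO and peptide (1 nM to 10 µM) for 2 h at 25 °C. Buffer was 50 mM Tris-HCl pH 7.4, 5 mM MgCl2, with protease inhibitors. Nonspecific binding was defined with 10 µM BNTX. Bound ligand was separated by GF/C filtration. Mean ± SEM, ≥3 experiments.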

Cavia porcellus [1] = species: Cavia porcellus; experiment: Inhibition of isolated guinea pig ileum contraction induced by electrical stimulation; type: functional
How it was run: (§1)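 Electrical field stimulation was applied after 30-40 min equilibration: train 100 ms, pulse width 1 ms, pulse interval 10 ms, supramaximal 20 V. Compounds were added cumulatively at 3-fold steps (0.1 nM to 1 µM), with parallel runs in 10 nM naloxone. Isotonic tension was recorded as % of control […]. Efficacy is the maximal inhibition; EC50 is the half-maximal concentration. Mean ± SEM, 4-6 experiments.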

[2] = target: Delta-type opioid receptor (Rattus norvegicus) (UniProt P33533); experiment: Inhibition of [3H]naltrindole binding to rat whole brain Opioid receptor delta at 1-10 uM
Sequence of Delta-type opioid receptor (Rattus norvegicus) (P33533 whole entry): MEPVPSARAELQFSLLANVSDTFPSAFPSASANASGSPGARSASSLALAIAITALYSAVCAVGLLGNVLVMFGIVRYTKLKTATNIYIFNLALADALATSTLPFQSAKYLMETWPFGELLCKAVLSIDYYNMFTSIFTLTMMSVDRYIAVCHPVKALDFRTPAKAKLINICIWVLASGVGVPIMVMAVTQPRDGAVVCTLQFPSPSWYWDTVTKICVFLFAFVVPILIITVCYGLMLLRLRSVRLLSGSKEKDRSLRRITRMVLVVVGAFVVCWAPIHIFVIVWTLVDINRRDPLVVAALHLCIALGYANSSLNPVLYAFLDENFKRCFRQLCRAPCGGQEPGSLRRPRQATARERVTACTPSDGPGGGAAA
How it was run: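 Brain (minus cerebellum) membranes were labelled with [3H]naltrindole as the δ radioligand. […] Mean ± SEM, n experiments.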

Cavia porcellus [3] = species: Cavia porcellus; experiment: Efficacy against isolated guinea pig ileum contraction induced by electrical stimulation; type: functional; how it was run: as §1

Sequence of Mu-type opioid receptor (P33535 whole entry): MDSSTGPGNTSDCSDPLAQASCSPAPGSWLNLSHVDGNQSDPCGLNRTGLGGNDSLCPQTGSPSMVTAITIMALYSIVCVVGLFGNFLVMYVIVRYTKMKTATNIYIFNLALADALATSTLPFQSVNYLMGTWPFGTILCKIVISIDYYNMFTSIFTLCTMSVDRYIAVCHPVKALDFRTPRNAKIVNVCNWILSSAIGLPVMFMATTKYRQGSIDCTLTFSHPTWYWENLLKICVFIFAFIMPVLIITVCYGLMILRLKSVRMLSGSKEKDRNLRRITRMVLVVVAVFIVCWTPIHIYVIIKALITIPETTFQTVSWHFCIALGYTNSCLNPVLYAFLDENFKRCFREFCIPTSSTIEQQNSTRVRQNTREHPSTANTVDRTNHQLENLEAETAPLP

With `NC(=O)[C@@H]1CCCN1C(=O)[C@H](Cc1ccccc1)NC(=O)[C@@H]1CCCN1C(=O)[C@@H](N)Cc1ccc(O)cc1` (H-YPFP-NH2) [listing 1 of 2 here] the Ki (Mu-type opioid receptor) was 25.6 nM and the EC50 (Cavia porcellus [1]) was 13 nM.
With `NC(=O)[C@@H]1CSC([C@H](Cc2c[nH]c3ccccc23)NC(=O)[C@@H]2CCCN2C(=O)[C@@H](N)Cc2ccc(O)cc2)N1` (stereo partly drawn) the Ki (Mu-type opioid receptor) was 178 nM, the EC50 (Cavia porcellus [1]) was 28 nM and the inhibition [2] was 67.8%. It also gave an Efficacy (Cavia porcellus [3]) of 70%.
Work on `CN(C)C(=O)C(CCN1CCC(O)(c2ccc(Cl)cc2)CC1)(c1ccccc1)c1ccccc1` [LOPERAMIDE] yielded an EC50 (Cavia porcellus [1]) of 489 nM and an Efficacy (Cavia porcellus [3]) of 11%.
For `NC(=O)[C@@H]1CSC([C@@H](Cc2ccccc2)NC(=O)[C@@H]2CCCN2C(=O)[C@@H](N)Cc2ccc(O)cc2)N1` (stereo partly drawn), the Ki (Mu-type opioid receptor) was 290 nM, the EC50 (Cavia porcellus [1]) was 36 nM and the inhibition [2] was 42.2%. For the same compound, the Efficacy (Cavia porcellus [3]) was 71%.
`NC(=O)[C@@H]1CCCN1C(=O)[C@H](Cc1ccccc1)NC(=O)[C@@H]1CSC([C@@H](N)Cc2ccc(O)cc2)N1` (stereo partly drawn) showed an inhibition [2] of 10.2% and an Efficacy (Cavia porcellus [3]) of 17%.
In the case of `CN1CC[C@]23c4c5ccc(O)c4O[C@H]2[C@@H](O)C=C[C@H]3[C@H]1C5` [MORPHINE], the Efficacy (Cavia porcellus [3]) is reported as 66%.
Compound `C[C@@H](NC(=O)[C@@H](N)Cc1ccc(O)cc1)C(=O)NCC(=O)N(C)[C@@H](Cc1ccccc1)C(=O)NCCO` [DAMGO] has an EC50 (Cavia porcellus [1]) of 36.2 nM and an Efficacy (Cavia porcellus [3]) of 61%.
For `NC(=O)[C@H]1CCCN1C(=O)[C@H](Cc1ccccc1)NC(=O)[C@@H]1CCCN1C(=O)[C@@H](N)Cc1ccc(O)cc1` (H-YPF[dP]-NH2), the inhibition [2] was 23.6%.
`NC(=O)[C@@H]1CSC([C@H](Cc2ccccc2)NC(=O)[C@@H]2CCCN2C(=O)[C@@H](N)Cc2ccc(O)cc2)N1` (stereo partly drawn) gave a Ki (Mu-type opioid receptor) of 14.1 nM, an EC50 (Cavia porcellus [1]) of 9.7 nM and an inhibition [2] of 22.7%. It also gave an Efficacy (Cavia porcellus [3]) of 65%.
Work on `NC(=O)[C@@H]1CCCN1C(=O)[C@H](Cc1ccccc1)NC(=O)[C@@H]1CCCN1C(=O)[C@@H](N)Cc1ccc(O)cc1` (H-YPFP-NH2) [listing 2 of 2 here] yielded an Efficacy (Cavia porcellus [3]) of 65%.

From ChEMBL document CHEMBL1143626, “Morphiceptin analogues containing a dipeptide mimetic structure: an investigation on the bioactive topology at the mu-receptor” (J Med Chem, 2005)
